Measurements from ChEMBL document CHEMBL3792366, “Role of disulfide linkage in action of bis(dialkylaminethiocarbonyl)disulfides as potent double-Edged microbicidal spermicide: Design, synthesis and biology” (Eur J Med Chem, 2016).
Values after ≈ are worked out from the molar mass of the structure shown. Active and inactive are the calls of the source. The calls are words filed in the database; no cut-off is given here.

Columns and labels:
[1] = system: Trichomonas vaginalis; experiment: Selectivity ratio of MIC for metronidazole-resistant trophozoite stage of Trichomonas vaginalis ATCC 50143 to MIC for metronidazole-susceptible trophozoite stage of Trichomonas vaginalis; format: functional
[2] = system: Trichomonas vaginalis; experiment: Antitrichomonas activity against metronidazole-susceptible Trichomonas vaginalis in sc dosed mouse assessed as pustule formation at 5 ug administered daily measured after 7 days (reference value: 190 mm'2); format: functional
[3] = system: Trichomonas vaginalis; experiment: Antitrichomonas activity against trophozoite stage of Trichomonas vaginalis clinical isolate assessed as cell viability under anaerobic condition after 48 hrs by trypan blue exclusion assay; format: functional
Outline: (§1)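 Log-phase T. vaginalis grown in TYM with 10% FCS, vitamin mix and penicillin/streptomycin at 37 °C. Compounds were made as 100 µg/mL DMSO stocks and serially diluted in TYM down to 0.1 µg/mL; DMSO/TYM served as vehicle. Parasites were incubated anaerobically at 37 °C, and viability was checked by trypan blue exclusion from 3 to 48 h. MIC = lowest concentration killing all cells by 48 h; each test was repeated three times.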

[4] = system: Trichomonas vaginalis; experiment: Antitrichomonas activity against metronidazole-susceptible Trichomonas vaginalis in sc dosed mouse assessed as spleen weight at 5 ug administered daily measured after 7 days (reference value: 0.59 g); format: functional
[5] = system: Trichomonas vaginalis; experiment: Antitrichomonas activity against metronidazole-susceptible Trichomonas vaginalis in sc dosed mouse assessed as pustule formation at 5 ug administered daily measured after 5 days (reference value: 109 mm'2); format: functional
[6] = system: Trichomonas vaginalis; experiment: Antitrichomonas activity against metronidazole-resistant trophozoite stage of Trichomonas vaginalis ATCC 50143 assessed as cell viability under anaerobic condition after 48 hrs by trypan blue exclusion assay; format: functional; settings: ATCC 50143, 48 h; outline: as §1
[7] = system: Trichomonas vaginalis; experiment: Potency index, ratio of metronidazole MIC to compound MIC for metronidazole-resistant trophozoite stage of Trichomonas vaginalis ATCC 50143; format: functional
[8] = system: Cryptococcus neoformans; experiment: Antifungal activity against Cryptococcus neoformans after 48 hrs by broth microdilution method; format: functional
Outline: (§2)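 NCCLS broth microdilution in RPMI 1640 buffered with MOPS; starting inoculum 1–5 × 10^3 CFU/mL; plates incubated at 35 °C; MIC read after 48 h.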

[9] = system: Sporothrix schenckii; experiment: Antifungal activity against Sporothrix schenckii after 48 hrs by broth microdilution method; format: functional; outline: as §2
[10] = system: Candida albicans; experiment: Antifungal activity against Candida albicans after 48 hrs by broth microdilution method; format: functional; outline: as §2
[11] = system: Candida parapsilosis; experiment: Antifungal activity against Candida parapsilosis ATCC 22019 after 48 hrs by broth microdilution method; format: functional; settings: Lodderomyces parapsilosis, ATCC 22019, 48 h; outline: as §2
[12] = Spermicidal activity in human sperms assessed as motility measured within 30 secs by phase contrast microscopy; format: functional, Sperm
Outline: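 Liquefied human semen (0.05 mL) was added to 0.25 mL test solution and vortexed 10 s at low speed. Motile sperm were scored visually under phase contrast in five fields within 30 s; assays in triplicate; MEC = minimum effective concentration.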

[13] = system: Trichophyton mentagrophytes; experiment: Antifungal activity against Trichophyton mentagrophytes after 48 hrs by broth microdilution method; format: functional; outline: as §2
[14] = system: HeLa; experiment: Cytotoxicity against human HeLa cells after 5 hrs by lactate dehydrogenase release assay; format: cell-based
Outline: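 HeLa cells were seeded at 2×10^4/well in triplicate and grown 24 h at 37 °C in 5% CO2. The DMEM was then replaced with medium holding serially diluted compound, and plates were incubated 5 h. LDH release in the supernatant was measured colorimetrically at 490 nm, and IC50 was derived from it.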

[15] = system: Trichomonas vaginalis; experiment: Antitrichomonas activity against Trichomonas vaginalis assessed as reduction in free thiol levels in parasite membrane at MIC after 24 hrs by fluorescence microscopy; format: functional, organism-based
[16] = Selectivity index, ratio of IC50 for Lactobacillus jensenii ATCC 25258 to MIC for metronidazole resistant trophozoite stage of Trichomonas vaginalis ATCC 50143
[17] = Toxicity in Lactobacillus jensenii ATCC 25258 after 72 hrs
[18] = Selectivity index, ratio of IC50 for Lactobacillus jensenii ATCC 25258 to MIC for trophozoite stage of Trichomonas vaginalis clinical isolate
[19] = system: Oryctolagus cuniculus; experiment: In vivo spermicidal activity in Belgian rabbit assessed as decrease in pregnancy rate at 15 mg via intravaginal instillation measured 30 to 34 days post gestation period; format: functional
Outline: (§3)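 Young adult female Belgian rabbits. Compound was blended into K-Y Jelly, with plain jelly for controls. Two mL of jelly was instilled 10–12 cm deep into the vagina by catheter, with the animal supine.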

[20] = system: Oryctolagus cuniculus; experiment: In vivo spermicidal activity in Belgian rabbit assessed as decrease in litter size at 15 mg via intravaginal instillation measured 30 to 34 days post gestation period; format: functional; design: scale not given: the % may be the effect or the level left; outline: as §3
[21] = system: Oryctolagus cuniculus; experiment: In vivo spermicidal activity in Belgian rabbit assessed as decrease in litter size at 10 mg via intravaginal instillation measured 30 to 34 days post gestation period; format: functional; design: scale not given: the % may be the effect or the level left; outline: as §3
[22] = system: Oryctolagus cuniculus; experiment: In vivo spermicidal activity in Belgian rabbit assessed as decrease in pregnancy rate at 20 mg via intravaginal instillation measured 30 to 34 days post gestation period; format: functional; outline: as §3
[23] = system: Oryctolagus cuniculus; experiment: In vivo spermicidal activity in Belgian rabbit assessed as decrease in pregnancy rate administered via intravaginal instillation measured 30 to 34 days post gestation period; format: functional, organism-based; outline: as §3
[24] = system: Oryctolagus cuniculus; experiment: In vivo spermicidal activity in Belgian rabbit assessed as decrease in litter size at 20 mg via intravaginal instillation measured 30 to 34 days post gestation period; format: functional; design: scale not given: the % may be the effect or the level left; outline: as §3
[25] = system: Sperm; experiment: Spermicidal activity in human sperm assessed as decrease in free thiol levels in sperm membrane at MEC after 15 mins by mBBr dye based fluorescence microscopy; format: functional, cell membranes
Outline: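 Semen (0.5 mL) was incubated with 2.5 mL of compound at MEC, or saline, for 15 min at room temperature. Sperm were pelleted at 700×g, washed in PBS and labelled with 0.5 mM (final) mBBr for 15 min in the dark. After washing, cells were imaged by epifluorescence (UV1A filter) at equal exposure times.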

[26] = system: Oryctolagus cuniculus; experiment: In vivo spermicidal activity in Belgian rabbit assessed as decrease in pregnancy rate at 10 mg via intravaginal instillation measured 30 to 34 days post gestation period; format: functional; outline: as §3
[27] = system: Oryctolagus cuniculus; experiment: In vivo spermicidal activity in Belgian rabbit assessed as decrease in pregnancy rate at 25 mg via intravaginal instillation measured 30 to 34 days post gestation period; format: functional; outline: as §3
[28] = system: Oryctolagus cuniculus; experiment: In vivo spermicidal activity in Belgian rabbit assessed as decrease in litter size at 50 mg via intravaginal instillation measured 30 to 34 days post gestation period; format: functional; design: scale not given: the % may be the effect or the level left; outline: as §3
[29] = system: Oryctolagus cuniculus; experiment: In vivo spermicidal activity in Belgian rabbit assessed as decrease in pregnancy rate at 50 mg via intravaginal instillation measured 30 to 34 days post gestation period; format: functional; outline: as §3
[30] = system: Oryctolagus cuniculus; experiment: In vivo spermicidal activity in Belgian rabbit assessed as decrease in litter size at 25 mg via intravaginal instillation measured 30 to 34 days post gestation period; format: functional; design: scale not given: the % may be the effect or the level left; outline: as §3

| Structure (SMILES) | Selectivity ratio [1] | Activity [2] [mm2] | MIC [3] [µM] | Activity [4] [g] | Activity [5] [mm2] | MIC [6] [µM] | Ratio [7] | MIC [8] [µM] | MIC [9] [µM] | MIC [10] [µM] | MIC [11] [µM] | MEC [12] [%] | MIC [13] [µM] | IC50 [14] [µM] | Activity [15] | Selectivity Index [16] | IC50 [17] [µM] | Selectivity Index [18] | Activity [21] [%] | Activity [23] | also measured |
| --- | --- | --- | --- | --- | --- | --- | --- | --- | --- | --- | --- | --- | --- | --- | --- | --- | --- | --- | --- | --- | --- |
| Cc1ncc([N+](=O)[O-])n1CCO [METRONIDAZOLE] | 25 | 7.59 | 11.6 (≈ 1.99 µg/mL) | 0.5 | 15 | 292 (≈ 50 µg/mL) |  |  |  |  |  |  |  |  |  |  |  |  |  |  |  |
| CN(Cc1ccccc1)C(=S)SSC(=S)N(C)Cc1ccccc1 | 4 |  | 7.9 (≈ 3.1 µg/mL) |  |  | 31.8 (≈ 12.5 µg/mL) | 4 | 7.9 (≈ 3.1 µg/mL) | 31.8 (≈ 12.5 µg/mL) | 31.8 (≈ 12.5 µg/mL) | > 127 | >1 | 63.6 (≈ 25 µg/mL) |  |  |  |  |  |  |  |  |
| CN(C)C(=S)SSC(=S)N(C)C [THIRAM] |  | 4.45 | 12.9 (≈ 3.1 µg/mL) | 0.3 | 15 | 12.9 (≈ 3.1 µg/mL) | 16 | 3.2 (≈ 0.769 µg/mL) | 51.8 (≈ 12.5 µg/mL) | 6.5 (≈ 1.56 µg/mL) | 51.8 (≈ 12.5 µg/mL) | 0.01 | 6.5 (≈ 1.56 µg/mL) | 2430 | Active | 188 | 8390 | 188 |  |  |  |
| CCCCN1CCN(C(=S)SSC(=S)N2CCN(CCCC)CC2)CC1 |  |  | 14.3 (≈ 6.22 µg/mL) |  |  | 28.7 (≈ 12.5 µg/mL) | 4 | 114 (≈ 49.6 µg/mL) | 114 (≈ 49.6 µg/mL) | 57.4 (≈ 25 µg/mL) | 57.4 (≈ 25 µg/mL) | 0.001 | 114 (≈ 49.6 µg/mL) | 359 |  | 12 | 832 | 25 | 67 | Dose-dependent effect | Efficacy [19]: 62.5%; Activity [20]: 74%; Efficacy [22]: 50%; Activity [24]: 76%; Activity [25]: Active; Efficacy [26]: 37.5% |
| N#CCCCN1CCN(C(=S)SSC(=S)N2CCN(CCCC#N)CC2)CC1 |  | 5.75 | 6.8 (≈ 3.11 µg/mL) | 0.3 | 15 | 6.8 (≈ 3.11 µg/mL) | 16 | > 109 | 109 (≈ 49.8 µg/mL) | > 109 | > 109 | 0.001 | 109 (≈ 49.8 µg/mL) | 2510 | Active | 368 | 6110 | 368 | 90 | Dose-dependent effect | Efficacy [27]: 100%; Activity [28]: 100%; Efficacy [29]: 100%; Activity [30]: 100%; Efficacy [26]: 85.7% |
